{"data": "Published values collected from several papers", "cell line": "NCI-H460", "read-out": "cell growth or viability", "note": "Protocols differ between the studies behind these lines."}
{"SMILES": "FC(F)(F)c1ccc(-c2cc(CNc3cccc4cccnc34)on2)cc1", "test": "MTS", "setting": "72 h", "measurement": "IC50", "result": "> 100 µM"}
{"SMILES": "O=C(CSc1nc2ccccc2s1)N/N=C/c1ccc(OCC(=O)Nc2cccc(Cl)c2)cc1", "test": "MTS", "setting": "72 h", "measurement": "IC50", "result": "29.6 µM"}
{"SMILES": "COc1ccc(NC(=O)Nc2cccc(-c3cn(Cc4ccc(C)cc4)nn3)c2)cc1", "test": "CCK-8", "setting": "50 µM, 72 h", "measurement": "viability", "result": "102%"}
{"SMILES": "CCCCCCCCCCCCCCCCCCOCC(COP(=O)([O-])OCC[N+](C)(C)C)OC (stereo not drawn)", "test": "SRB", "setting": "10 µM", "measurement": "inhibition", "result": "53.6%"}
{"SMILES": "N#Cc1ccc(-c2cc(COc3cc(=O)oc4ccccc34)on2)cc1", "test": "MTS", "setting": "72 h", "measurement": "IC50", "result": "> 100 µM"}
{"SMILES": "CCCCCCCCCCCCCCCCCCOc1ccccc1CC(=O)OCC[N+](CC)(CC)CC", "test": "SRB", "setting": "10 µM", "measurement": "inhibition", "result": "65.4%"}
{"SMILES": "Cc1nc(NC(=O)N2CCC[C@H]2C(N)=O)sc1-c1ccnc(C(C)(C)C(F)(F)F)c1", "test": "ATP luminescence", "setting": "5 days", "measurement": "EC50", "result": "35.1 µM"}
{"SMILES": "COc1ccc(NC(=O)NCc2cn(Cc3ccc(Cl)cc3)nn2)cc1", "test": "CCK-8", "setting": "50 µM, 72 h", "measurement": "viability", "result": "91.8%"}
{"SMILES": "CCCCCCCCCCCCCCCCCCOc1cccc(CC(=O)OCC[N+]2(C)CCCCC2)c1", "test": "SRB", "setting": "10 µM", "measurement": "inhibition", "result": "0.88%"}
{"SMILES": "c1ccc(-c2cc(CNc3cccc4cccnc34)on2)cc1", "test": "MTS", "setting": "72 h", "measurement": "IC50", "result": "> 100 µM"}
{"SMILES": "CCCCCCCCCCCCCCCCCCOc1cccc(CC(=O)OCC[N+](C)(C)C)c1", "test": "SRB", "setting": "10 µM", "measurement": "inhibition", "result": "2.4%"}
{"SMILES": "N#Cc1ccc(-c2cc(CNc3cccc4cccnc34)on2)cc1", "test": "MTS", "setting": "72 h", "measurement": "IC50", "result": "> 100 µM"}
{"SMILES": "COc1ccc(NC(=O)NCc2cn(Cc3ccccc3C)nn2)cc1", "test": "CCK-8", "setting": "50 µM, 72 h", "measurement": "viability", "result": "106%"}
{"SMILES": "CCCCCCCCCCCCCCCCCCOc1ccc(CC(=O)OCCC[N+](C)(C)C)cc1", "test": "SRB", "setting": "10 µM", "measurement": "inhibition", "result": "26.7%"}
{"SMILES": "COc1ccc(NC(=O)Nc2cccc(-c3cn(Cc4ccccc4C)nn3)c2)cc1", "test": "CCK-8", "setting": "50 µM, 72 h", "measurement": "viability", "result": "80.7%"}
{"SMILES": "FC(F)(F)c1cc(OCc2cc(-c3ccccc3)no2)c2ccccc2n1", "test": "MTS", "setting": "72 h", "measurement": "IC50", "result": "> 100 µM"}
{"SMILES": "CCCCCCCCCCCCCCCCCCOc1ccccc1CC(=O)OCC[N+](C)(C)C", "test": "SRB", "setting": "10 µM", "measurement": "inhibition", "result": "86.5%"}
{"SMILES": "O=C(Nc1ccc(Cl)cc1)Nc1cccc(-c2cn(Cc3cccc(Br)c3)nn2)c1", "test": "CCK-8", "setting": "50 µM, 72 h", "measurement": "viability", "result": "88.2%"}
{"SMILES": "N#Cc1ccc(-c2cc(COc3cc(C(F)(F)F)nc4ccccc34)on2)cc1", "test": "MTS", "setting": "72 h", "measurement": "IC50", "result": "> 100 µM"}
{"SMILES": "CCCCCCCCCCCCCCCCCCOc1cccc(CC(=O)OCC[N+]2(C)CCOCC2)c1", "test": "SRB", "setting": "10 µM", "measurement": "inhibition", "result": "1%"}
{"SMILES": "O=c1cc(OCc2cc(-c3ccccn3)no2)c2ccccc2o1", "test": "MTS", "setting": "72 h", "measurement": "IC50", "result": "> 100 µM"}
{"SMILES": "COc1ccc(NC(=O)Nc2ccc(-c3cn(Cc4ccc(Cl)cc4)nn3)cc2)cc1", "test": "CCK-8", "setting": "50 µM, 72 h", "measurement": "viability", "result": "86.8%"}
{"SMILES": "O=C(CSc1nc2ccccc2s1)N/N=C/c1ccc(OCC(=O)Nc2ccc(Br)cc2)cc1", "test": "MTS", "setting": "72 h", "measurement": "IC50", "result": "14 µM"}
{"SMILES": "COc1ccc(NC(=O)Nc2ccc(-c3cn(Cc4ccc(C)cc4)nn3)cc2)cc1", "test": "CCK-8", "setting": "50 µM, 72 h", "measurement": "viability", "result": "83.2%"}
{"SMILES": "CCCCCCCCCCCCCCCCCCOc1ccc(CC(=O)OCC[N+]2(C)CCCC2)cc1", "test": "SRB", "setting": "10 µM", "measurement": "inhibition", "result": "0.31%"}
{"SMILES": "COc1ccc(NC(=O)NCc2cn(Cc3ccc(Br)cc3)nn2)cc1", "test": "CCK-8", "setting": "50 µM, 72 h", "measurement": "viability", "result": "77.1%"}
{"SMILES": "O=c1cc(OCc2cc(-c3ccc(Cl)cc3Cl)no2)c2ccccc2o1", "test": "MTS", "setting": "72 h", "measurement": "IC50", "result": "> 100 µM"}
